Test results from ChEMBL document CHEMBL1139340, “Synthesis, radiosynthesis, and biological evaluation of carbon-11 and fluorine-18 labeled reboxetine analogues: potential positron emission tomography radioligands for in vivo imaging of the norepinephrine transporter” (J Med Chem, 2009).

Experiments:
[1] = Ratio of drug uptake in thalamus to caudate of anesthetized rhesus monkey at 15 to 20 mCi after 85 mins postinjection by microPET; format: ADME, organism-based, Macaca mulatta; conditions: in vivo
How it was run: (§1)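 Anesthetized adult male rhesus monkeys scanned on a microPET P4 after 15–20 mCi of the 11C radioligand; emission collected continuously for 125 min, binned, time-activity curves from manually drawn anatomical ROIs; regional uptake divided by caudate uptake (caudate as NET-poor reference) at 85 min postinjection, at baseline.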

[2] = Ratio of drug uptake in thalamus to caudate of awaken rhesus monkey at 15 to 20 mCi after by PET method; format: ADME, Macaca mulatta; conditions: in vivo
How it was run: (§2)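 Awake rhesus monkeys imaged on a high-resolution research tomograph (HRRT) for 120 min after radioligand injection; images coregistered with composite MRI to define regions; time-activity curves generated and highest ratio of regional uptake to caudate uptake taken.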

[3] = Ratio of drug uptake in thalamus to caudate of anesthetized rhesus monkey at 15 to 20 mCi pretreated with 0.125 mg/kg desipramine by microPET; format: ADME, organism-based, Macaca mulatta; parameters: dose 0.125 mg/kg; conditions: in vivo
How it was run: (§3)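 Anesthetized adult male rhesus monkeys imaged on a microPET P4 system after injection of 15–20 mCi of the 11C-labeled radioligand. Desipramine was given 40 min before radiotracer injection. Emission data were collected continuously for 125 min and binned. ROIs were drawn manually on anatomical landmarks in the reconstructed images. The ratio of region-of-interest to caudate uptake was taken from time-activity curves at 85 min postinjection.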

[4] = Ratio of drug uptake in midbrain to caudate of awaken rhesus monkey at 15 to 20 mCi after by PET method; format: ADME, Macaca mulatta; conditions: in vivo; how it was run: as §2
[5] = Ratio of drug uptake in midbrain to caudate of anesthetized rhesus monkey at 15 to 20 mCi pretreated with 0.125 mg/kg desipramine by microPET; format: ADME, organism-based, Macaca mulatta; parameters: dose 0.125 mg/kg; conditions: in vivo; how it was run: as §3
[6] = Ratio of drug uptake in midbrain to caudate of anesthetized rhesus monkey at 15 to 20 mCi after 85 mins postinjection by microPET; format: ADME, organism-based, Macaca mulatta; conditions: in vivo
How it was run: (§4)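 Anesthetized adult male rhesus monkeys given 15–20 mCi of the ¹¹C tracer, alone or after desipramine (0.125 or 0.25 mg/kg) 40 min beforehand. MicroPET emission collected continuously for 125 min and binned. ROIs drawn manually on anatomical landmarks to give time-activity curves. Region-to-caudate uptake ratio taken at 85 min postinjection.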

[7] = Ratio of drug uptake in cerebellum to caudate of awaken rhesus monkey at 15 to 20 mCi after by PET method; format: ADME, tissue-based, Macaca mulatta; conditions: in vivo
How it was run: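 Awake rhesus monkeys imaged on a high-resolution research tomograph for 120 min after injection of the ¹¹C tracer. Images coregistered with composite MRI to define regions of interest. Highest cerebellum-to-caudate uptake ratio read from the time-activity curves.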

[8] = Ratio of drug uptake in cerebellum to caudate of anesthetized rhesus monkey at 15 to 20 mCi pretreated with 0.125 mg/kg desipramine by microPET; format: ADME, organism-based, Macaca mulatta; parameters: dose 0.125 mg/kg; conditions: in vivo; how it was run: as §3
[9] = Ratio of drug uptake in cerebellum to caudate of anesthetized rhesus monkey at 15 to 20 mCi after 85 mins postinjection by microPET; format: ADME, organism-based, Macaca mulatta; conditions: in vivo; how it was run: as §4
[10] = Ratio of drug uptake in pons to caudate of anesthetized rhesus monkey at 15 to 20 mCi pretreated with 0.125 mg/kg desipramine by microPET; format: ADME, organism-based, Macaca mulatta; parameters: dose 0.125 mg/kg; conditions: in vivo; how it was run: as §3
[11] = Ratio of drug uptake in pons to caudate of anesthetized rhesus monkey at 15 to 20 mCi after 85 mins postinjection by microPET; format: ADME, organism-based, Macaca mulatta; conditions: in vivo; how it was run: as §1
[12] = Ratio of drug uptake in pons to caudate of awaken rhesus monkey at 15 to 20 mCi after by PET method; format: ADME, Macaca mulatta; conditions: in vivo; how it was run: as §2
[13] = Lipophilicity, log P at pH 7.4; format: physicochemical; conditions: buffer
How it was run: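 Radiotracer (~5–10 μCi) in 2 mL 1-octanol plus 2 mL 0.02 M sodium phosphate buffer, pH 7.4. Vortexed 10 min at room temperature, centrifuged 5 min. 0.5 mL of each layer gamma-counted and decay corrected. log P = log(octanol counts/buffer counts), done three times and averaged.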

[14] = biological target: Sodium-dependent dopamine transporter (Homo sapiens, UniProt Q01959); assay: Displacement of [125I]RTI-55 from human DAT receptor expressed in canine kidney cells; format: cell-based
How it was run: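 Competition binding against [¹²⁵I]RTI-55 in canine kidney cells stably transfected with human DAT. Ki in nM, geometric mean ± SD of at least three separate experiments, each run in triplicate.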

Homo sapiens [15] = species on record: Homo sapiens; assay: Selectivity for human NET over human DAT
How it was run: (§5)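 Competition binding in stably transfected cells expressing human transporters: NET vs [3H]nisoxetine and SERT vs [3H]citalopram in HEK-293 cells; DAT vs [125I]RTI-55 in canine kidney cells. Ki as geometric mean of at least three experiments in triplicate; selectivity as ratio of SERT or DAT Ki to NET Ki.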

[16] = biological target: Sodium-dependent serotonin transporter (Homo sapiens, UniProt P31645); assay: Displacement of [3H]citalopram from human SERT receptor expressed in HEK293 cells; format: cell-based
How it was run: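 Competition binding against [³H]citalopram in HEK-293 cells stably transfected with human SERT. Ki in nM, geometric mean ± SD of at least three separate experiments, each run in triplicate.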

Homo sapiens [17] = species on record: Homo sapiens; assay: Selectivity for human NET over human SERT; how it was run: as §5
[18] = biological target: Sodium-dependent noradrenaline transporter (Homo sapiens, UniProt P23975); assay: Displacement of [3H]nisoxetine from human NET receptor expressed in HEK293 cells; format: cell-based
Sequence of Sodium-dependent noradrenaline transporter (P23975 whole entry): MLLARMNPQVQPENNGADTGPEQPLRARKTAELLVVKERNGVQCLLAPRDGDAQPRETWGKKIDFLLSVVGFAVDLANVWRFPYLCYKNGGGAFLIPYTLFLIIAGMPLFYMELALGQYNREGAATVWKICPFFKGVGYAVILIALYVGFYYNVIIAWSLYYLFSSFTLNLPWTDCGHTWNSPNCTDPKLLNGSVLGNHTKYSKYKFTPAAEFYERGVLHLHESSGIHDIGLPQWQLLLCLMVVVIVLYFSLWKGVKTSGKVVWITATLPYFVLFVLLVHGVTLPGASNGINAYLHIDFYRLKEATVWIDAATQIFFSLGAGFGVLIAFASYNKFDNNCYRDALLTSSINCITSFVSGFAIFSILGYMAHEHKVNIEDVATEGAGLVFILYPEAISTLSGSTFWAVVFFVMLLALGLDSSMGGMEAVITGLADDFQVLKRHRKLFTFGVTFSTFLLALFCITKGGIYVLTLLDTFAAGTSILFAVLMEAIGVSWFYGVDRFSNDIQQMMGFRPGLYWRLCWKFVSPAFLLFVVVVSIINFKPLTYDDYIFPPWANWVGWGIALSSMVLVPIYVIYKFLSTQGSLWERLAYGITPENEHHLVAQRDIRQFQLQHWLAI

Sequence of Sodium-dependent serotonin transporter (P31645 whole entry): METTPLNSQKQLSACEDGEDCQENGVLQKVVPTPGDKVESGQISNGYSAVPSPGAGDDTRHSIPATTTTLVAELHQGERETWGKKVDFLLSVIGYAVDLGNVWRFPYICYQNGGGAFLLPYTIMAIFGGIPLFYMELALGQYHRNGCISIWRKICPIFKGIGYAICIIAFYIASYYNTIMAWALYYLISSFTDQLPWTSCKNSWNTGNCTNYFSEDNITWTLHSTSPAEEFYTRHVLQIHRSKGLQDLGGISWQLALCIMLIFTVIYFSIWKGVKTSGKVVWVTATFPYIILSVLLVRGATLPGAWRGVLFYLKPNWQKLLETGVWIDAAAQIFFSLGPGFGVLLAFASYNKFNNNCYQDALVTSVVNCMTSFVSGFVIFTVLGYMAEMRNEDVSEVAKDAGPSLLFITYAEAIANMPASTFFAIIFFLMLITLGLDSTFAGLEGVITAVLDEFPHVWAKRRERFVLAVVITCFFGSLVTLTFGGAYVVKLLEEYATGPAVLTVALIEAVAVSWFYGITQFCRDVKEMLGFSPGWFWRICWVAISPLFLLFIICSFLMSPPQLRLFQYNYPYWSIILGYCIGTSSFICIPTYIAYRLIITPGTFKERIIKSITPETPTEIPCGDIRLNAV
Sequence of Sodium-dependent dopamine transporter (Q01959 whole entry): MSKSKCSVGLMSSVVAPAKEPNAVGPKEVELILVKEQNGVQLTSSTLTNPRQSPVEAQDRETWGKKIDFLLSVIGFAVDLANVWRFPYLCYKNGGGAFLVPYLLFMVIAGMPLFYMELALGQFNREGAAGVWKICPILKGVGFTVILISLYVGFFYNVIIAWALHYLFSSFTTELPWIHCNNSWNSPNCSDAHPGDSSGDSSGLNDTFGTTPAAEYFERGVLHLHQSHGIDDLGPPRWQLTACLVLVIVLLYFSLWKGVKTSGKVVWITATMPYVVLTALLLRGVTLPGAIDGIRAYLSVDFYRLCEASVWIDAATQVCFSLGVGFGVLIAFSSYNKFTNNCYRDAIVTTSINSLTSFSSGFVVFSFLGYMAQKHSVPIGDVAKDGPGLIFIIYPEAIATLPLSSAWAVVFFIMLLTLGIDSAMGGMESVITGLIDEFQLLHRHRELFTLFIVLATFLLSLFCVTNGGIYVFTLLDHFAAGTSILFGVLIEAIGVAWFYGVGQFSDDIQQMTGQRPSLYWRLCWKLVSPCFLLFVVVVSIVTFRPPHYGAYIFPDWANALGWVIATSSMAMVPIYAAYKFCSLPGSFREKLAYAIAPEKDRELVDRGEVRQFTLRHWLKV

Ratio [1]	Ratio [2]	Ratio [3]	Ratio [4]	Ratio [5]	Ratio [6]	Ratio [7]	Ratio [8]	Ratio [9]	Ratio [10]	Ratio [11]	Ratio [12]	SMILES	logD [13]	Ki [14] [nM]	Ratio Ki (Homo sapiens [15])	Ki [16] [nM]	Ratio Ki (Homo sapiens [17])	Ki [18] [nM]
1.34	1.15	1.02	1	1.09	1.33	0.95	0.81	1.05	0.98	1.27	1	[11CH3]c1ccccc1S[C@@H](c1ccccc1)[C@@H]1CNCCO1	–	–	–	–	–	–
–	–	–	–	–	–	–	–	–	–	–	–	FCCCc1ccccc1O[C@@H](c1ccccc1)[C@@H]1CNCCO1	2.29	> 6000	> 2000	463	126	3.68
